We go through three compounds from ChEMBL document CHEMBL2034871, “First-in-class, dual-action, 3,5-disubstituted indole derivatives having human nitric oxide synthase (nNOS) and norepinephrine reuptake inhibitory (NERI) activity for the treatment of neuropathic pain” (J Med Chem, 2012).

Where only a bound is given, the exact number is not on record here.

One data set addresses T1, Cytochrome P450 1A2 (Homo sapiens, UniProt P05177).
T1 sequence (P05177 whole entry): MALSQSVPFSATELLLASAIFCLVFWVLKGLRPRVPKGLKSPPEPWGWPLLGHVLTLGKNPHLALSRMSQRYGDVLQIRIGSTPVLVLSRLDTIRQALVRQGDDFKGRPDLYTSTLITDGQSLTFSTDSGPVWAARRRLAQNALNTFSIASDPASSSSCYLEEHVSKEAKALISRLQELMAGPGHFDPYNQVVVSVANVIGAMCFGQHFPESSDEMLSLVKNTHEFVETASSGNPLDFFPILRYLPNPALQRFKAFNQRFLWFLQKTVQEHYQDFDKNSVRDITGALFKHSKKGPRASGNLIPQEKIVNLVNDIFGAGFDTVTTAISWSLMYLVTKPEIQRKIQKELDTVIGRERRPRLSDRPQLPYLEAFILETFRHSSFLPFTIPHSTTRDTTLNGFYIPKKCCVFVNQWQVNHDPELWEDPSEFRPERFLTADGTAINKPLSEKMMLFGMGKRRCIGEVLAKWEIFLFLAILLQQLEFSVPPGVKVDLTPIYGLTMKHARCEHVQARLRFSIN
Kind of data set: Inhibition of CYP1A2. Type of data set: ADME.

The target in the next data set is Cytochrome P450 2C19 (Homo sapiens, UniProt P33261). Briefly: Inhibition of CYP2C19. Format: ADME.
In the next data set the target is Cytochrome P450 2D6 (Homo sapiens, UniProt P10635). Briefly: Inhibition of CYP2D6. Format: ADME.
Data set [1] addresses Nitric oxide synthase, inducible (Homo sapiens, UniProt P35228). Briefly: Inhibition of human iNOS expressed in baculovirus-infected insect sf9 cells assessed as conversion of [3H]-L-arginine to [3H]-L-citrulline preincubated for 15 mins with compound measured after 45 mins by scintillation counting.
A further data set has as its target Cytochrome P450 2C9 (Homo sapiens, UniProt P11712). Briefly: Inhibition of CYP2C9. Type of data set: ADME.
Data set [2] has as its system Hepatocyte. Kind of data set: Metabolic stability in primates liver hepatocytes assessed as compound turnover after 120 mins. Format: ADME, cell-based. To be noted: 2 h.
For data set [3], the system named is Hepatocyte. Briefly: Metabolic stability in rat liver hepatocytes assessed as compound turnover after 120 mins. Type of data set: ADME, cell-based. The settings on record: 2 h.
Data set [4] has as its target Sodium-dependent noradrenaline transporter (Homo sapiens, UniProt P23975). Kind of data set: Displacement of [3H]nisoxetine from human NET expressed in CHO cells after 120 mins by scintillation counting. Format: cell-based. The gist of the method: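 Membranes from hNET-transfected CHO cells (20 μg protein) incubated 120 min at 4 °C with 1 nM [3H]nisoxetine in 50 mM Tris-HCl pH 7.4, 120 mM NaCl, 5 mM KCl. Nonspecific binding defined with 1 μM desipramine. Filtered on PEI-soaked GF/B and counted.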
On the technique in general: Displacement assays read how much labelled ligand stays bound in the presence of the test substance.

The subject of data set [5] is Hepatocyte. Kind of data set: Metabolic stability in human liver hepatocytes assessed as compound turnover after 120 mins. The settings on record: 2 h. Type of data set: ADME, cell-based.
Data set [6] can be described thus: Metabolic stability in dog liver hepatocytes assessed as compound turnover after 120 mins. To be noted: 2 h. Type of data set: ADME, cell-based, Canis lupus familiaris, Hepatocyte.
Data set [7] concerns Rattus norvegicus. Briefly: Antiallodynic activity in L5/L6 SNL Sprague-Dawley rat model of […] model assessed as reversal of mechanical force-induced allodynia at 30 mg/kg, ip measured after 30 mins. Type of data set: functional. The settings on record: route intraperitoneal. The procedure, abridged: (§1)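 Sprague-Dawley rats under halothane had L5 and L6 spinal nerves tightly ligated with 4-0 silk distal to the DRG, then recovered singly housed. Drug given intraperitoneally. Mechanical withdrawal threshold and radiant-heat withdrawal latency of the affected hind paw were measured.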

Data set [8] in a line: Vasoconstrictive activity in U46619 precontracted human arteries assessed as inhibition of acetylcholine-induced vasorelaxation at 100 uM after 50 mins. Format: tissue-based, Artery. The gist of the method: (§2)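 Human resistance artery rings (~2 mm) from surgical tissue, wire-mounted in myograph baths of Krebs PSS at 37 °C, gassed with 95% O2/5% CO2. […] Compound given 50 min with or without L-arginine, then U46619 preconstriction and ACh curves (1×10⁻¹⁰ to 1×10⁻⁵ M). Responses as % of maximal U46619 contraction.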

Data set [9] can be described thus: Vasoconstrictive activity in U46619 precontracted human arteries assessed as inhibition of acetylcholine-induced vasorelaxation at 100 uM after 50 mins in presence of L-arginine. Type of data set: tissue-based, Artery. The gist of the method: as §2
The test system of data set [10] is Rattus norvegicus. Kind of data set: Antihyperalgesic activity in L5/L6 SNL Sprague-Dawley rat model of […] model assessed as reversal of thermal hyperalgesia at 30 mg/kg, ip measured after 30 mins. Type of data set: functional. The settings on record: route intraperitoneal. The gist of the method:
as §1

A further data set deals with Cytochrome P450 3A4 (Homo sapiens, UniProt P08684). Briefly: Inhibition of CYP3A4. Type of data set: ADME.
In data set [11] the target is Muscarinic acetylcholine receptor M3 (Homo sapiens) (UniProt P20309). Briefly: Inhibition of human muscarinic M3 receptor at 10 uM. The gist of the method: (§3)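 Broad in vitro receptor binding screen at one concentration, 10 μM. Specific binding taken as total minus nonspecific binding with excess unlabeled ligand. […] A reference compound was run concurrently in each assay.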

Data set [12] concerns the target Mu-type opioid receptor (Homo sapiens) (UniProt P35372). Kind of data set: Inhibition of mu opioid receptor at 10 uM. The procedure, abridged: as §3
Data set [13] can be described thus: Inhibition of sigma receptor at 10 uM. The gist of the method:
as §3

In data set [14] the target is T2, Muscarinic acetylcholine receptor M2 (Homo sapiens) (UniProt P08172).
T2 sequence (whole entry): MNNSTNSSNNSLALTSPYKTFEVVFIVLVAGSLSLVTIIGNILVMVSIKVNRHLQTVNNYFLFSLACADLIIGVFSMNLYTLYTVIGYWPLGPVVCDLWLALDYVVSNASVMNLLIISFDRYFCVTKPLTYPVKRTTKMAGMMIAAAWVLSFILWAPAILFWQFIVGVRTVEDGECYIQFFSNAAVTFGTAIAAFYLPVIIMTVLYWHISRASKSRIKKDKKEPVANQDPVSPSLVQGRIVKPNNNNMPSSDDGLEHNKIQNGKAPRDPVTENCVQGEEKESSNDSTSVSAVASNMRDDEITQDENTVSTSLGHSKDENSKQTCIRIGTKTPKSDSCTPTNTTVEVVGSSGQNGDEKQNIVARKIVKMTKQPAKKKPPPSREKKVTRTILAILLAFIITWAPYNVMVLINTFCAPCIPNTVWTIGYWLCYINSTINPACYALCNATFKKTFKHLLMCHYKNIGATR
Kind of data set: Inhibition of human muscarinic M2 receptor at 10 uM. The gist of the method: as §3

Data set [15] deals with T3, Muscarinic acetylcholine receptor M4 (Homo sapiens) (UniProt P08173).
T3 sequence (whole entry): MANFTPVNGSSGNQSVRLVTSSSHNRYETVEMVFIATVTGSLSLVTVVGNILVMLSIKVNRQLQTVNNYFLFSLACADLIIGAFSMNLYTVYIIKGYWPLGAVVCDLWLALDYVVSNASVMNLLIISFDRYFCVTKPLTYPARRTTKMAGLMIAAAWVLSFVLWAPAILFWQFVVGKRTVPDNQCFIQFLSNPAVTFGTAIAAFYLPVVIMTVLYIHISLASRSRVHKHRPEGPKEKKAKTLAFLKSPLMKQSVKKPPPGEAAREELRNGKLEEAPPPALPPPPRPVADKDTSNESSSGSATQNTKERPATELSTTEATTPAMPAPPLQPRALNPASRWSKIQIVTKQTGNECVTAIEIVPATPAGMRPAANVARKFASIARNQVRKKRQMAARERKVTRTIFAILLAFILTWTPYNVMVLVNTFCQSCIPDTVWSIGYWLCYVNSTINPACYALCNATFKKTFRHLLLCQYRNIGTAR
Kind of data set: Inhibition of human muscarinic M4 receptor at 10 uM. The procedure, abridged: as §3

Data set [16] has as its target T4, Muscarinic acetylcholine receptor M5 (Homo sapiens) (UniProt P08912).
T4 sequence (whole entry): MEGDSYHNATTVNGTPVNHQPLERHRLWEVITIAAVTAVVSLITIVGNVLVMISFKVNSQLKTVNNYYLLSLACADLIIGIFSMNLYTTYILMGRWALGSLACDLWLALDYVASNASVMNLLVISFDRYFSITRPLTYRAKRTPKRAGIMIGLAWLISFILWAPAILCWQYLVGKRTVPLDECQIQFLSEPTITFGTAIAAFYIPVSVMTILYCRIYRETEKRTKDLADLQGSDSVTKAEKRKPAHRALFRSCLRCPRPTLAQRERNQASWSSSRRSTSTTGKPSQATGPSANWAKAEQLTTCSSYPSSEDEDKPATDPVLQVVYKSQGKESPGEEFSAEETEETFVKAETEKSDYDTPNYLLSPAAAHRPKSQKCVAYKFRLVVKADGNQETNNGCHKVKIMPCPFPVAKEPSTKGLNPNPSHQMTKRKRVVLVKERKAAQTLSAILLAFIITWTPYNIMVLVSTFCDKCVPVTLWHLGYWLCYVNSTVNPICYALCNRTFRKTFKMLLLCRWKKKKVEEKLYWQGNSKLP
Kind of data set: Inhibition of human muscarinic M5 receptor at 10 uM. The gist of the method: as §3

The target of data set [17] is T5, Muscarinic acetylcholine receptor M1 (Homo sapiens) (UniProt P11229).
T5 sequence (whole entry): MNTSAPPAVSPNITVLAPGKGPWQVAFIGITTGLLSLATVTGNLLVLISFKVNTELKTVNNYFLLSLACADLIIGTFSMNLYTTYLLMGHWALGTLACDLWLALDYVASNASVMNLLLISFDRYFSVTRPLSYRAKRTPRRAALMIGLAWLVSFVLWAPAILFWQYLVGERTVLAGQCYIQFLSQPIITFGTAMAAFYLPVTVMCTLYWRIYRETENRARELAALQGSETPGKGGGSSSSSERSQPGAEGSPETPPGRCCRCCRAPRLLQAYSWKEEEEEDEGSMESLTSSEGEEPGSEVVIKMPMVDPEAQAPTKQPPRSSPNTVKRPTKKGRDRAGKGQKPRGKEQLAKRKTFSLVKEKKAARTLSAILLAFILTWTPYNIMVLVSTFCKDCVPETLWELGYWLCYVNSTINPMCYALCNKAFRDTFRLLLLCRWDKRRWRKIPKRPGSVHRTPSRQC
Kind of data set: Inhibition of human muscarinic M1 receptor at 10 uM. The procedure, abridged:
as §3

Chain of Cytochrome P450 2C9 (P11712 whole entry): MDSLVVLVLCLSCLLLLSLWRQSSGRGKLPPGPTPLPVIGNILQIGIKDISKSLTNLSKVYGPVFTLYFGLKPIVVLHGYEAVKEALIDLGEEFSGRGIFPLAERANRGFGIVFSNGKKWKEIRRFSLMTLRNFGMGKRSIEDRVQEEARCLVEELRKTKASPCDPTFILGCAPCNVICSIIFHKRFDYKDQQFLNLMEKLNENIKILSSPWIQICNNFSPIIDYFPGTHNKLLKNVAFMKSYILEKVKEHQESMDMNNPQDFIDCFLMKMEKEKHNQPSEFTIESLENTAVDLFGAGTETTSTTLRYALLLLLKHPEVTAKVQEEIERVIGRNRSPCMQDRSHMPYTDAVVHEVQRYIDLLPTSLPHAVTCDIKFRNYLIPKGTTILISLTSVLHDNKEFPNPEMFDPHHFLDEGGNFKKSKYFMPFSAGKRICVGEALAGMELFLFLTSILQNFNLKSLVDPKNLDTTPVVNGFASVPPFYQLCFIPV
Chain of Cytochrome P450 2D6 (P10635 whole entry): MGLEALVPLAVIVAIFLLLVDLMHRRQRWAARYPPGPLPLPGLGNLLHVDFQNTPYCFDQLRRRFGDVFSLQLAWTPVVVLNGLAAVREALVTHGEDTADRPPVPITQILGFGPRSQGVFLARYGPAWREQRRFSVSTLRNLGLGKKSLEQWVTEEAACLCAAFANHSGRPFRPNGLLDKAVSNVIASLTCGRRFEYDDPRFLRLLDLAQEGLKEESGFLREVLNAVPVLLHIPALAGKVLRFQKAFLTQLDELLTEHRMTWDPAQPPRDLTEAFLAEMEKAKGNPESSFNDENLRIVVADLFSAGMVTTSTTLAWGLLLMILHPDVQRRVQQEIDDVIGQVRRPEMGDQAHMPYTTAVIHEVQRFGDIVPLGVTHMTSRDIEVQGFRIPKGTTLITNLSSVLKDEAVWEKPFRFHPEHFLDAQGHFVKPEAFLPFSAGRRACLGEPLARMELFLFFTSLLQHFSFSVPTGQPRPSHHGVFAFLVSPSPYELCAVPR
Chain of Cytochrome P450 2C19 (P33261 whole entry): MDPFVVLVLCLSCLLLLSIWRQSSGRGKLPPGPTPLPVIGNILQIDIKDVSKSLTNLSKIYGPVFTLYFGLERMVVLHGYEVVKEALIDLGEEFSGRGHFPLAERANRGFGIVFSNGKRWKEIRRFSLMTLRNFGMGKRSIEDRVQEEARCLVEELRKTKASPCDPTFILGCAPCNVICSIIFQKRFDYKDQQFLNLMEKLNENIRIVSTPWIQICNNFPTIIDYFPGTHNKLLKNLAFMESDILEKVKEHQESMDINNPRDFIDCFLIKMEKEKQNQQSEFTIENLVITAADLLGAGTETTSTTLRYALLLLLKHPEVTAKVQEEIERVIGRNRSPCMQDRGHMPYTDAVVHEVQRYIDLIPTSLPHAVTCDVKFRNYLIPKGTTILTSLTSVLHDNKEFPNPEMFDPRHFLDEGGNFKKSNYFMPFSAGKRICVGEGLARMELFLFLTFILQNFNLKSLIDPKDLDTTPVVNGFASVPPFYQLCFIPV
Chain of Nitric oxide synthase, inducible (P35228 whole entry): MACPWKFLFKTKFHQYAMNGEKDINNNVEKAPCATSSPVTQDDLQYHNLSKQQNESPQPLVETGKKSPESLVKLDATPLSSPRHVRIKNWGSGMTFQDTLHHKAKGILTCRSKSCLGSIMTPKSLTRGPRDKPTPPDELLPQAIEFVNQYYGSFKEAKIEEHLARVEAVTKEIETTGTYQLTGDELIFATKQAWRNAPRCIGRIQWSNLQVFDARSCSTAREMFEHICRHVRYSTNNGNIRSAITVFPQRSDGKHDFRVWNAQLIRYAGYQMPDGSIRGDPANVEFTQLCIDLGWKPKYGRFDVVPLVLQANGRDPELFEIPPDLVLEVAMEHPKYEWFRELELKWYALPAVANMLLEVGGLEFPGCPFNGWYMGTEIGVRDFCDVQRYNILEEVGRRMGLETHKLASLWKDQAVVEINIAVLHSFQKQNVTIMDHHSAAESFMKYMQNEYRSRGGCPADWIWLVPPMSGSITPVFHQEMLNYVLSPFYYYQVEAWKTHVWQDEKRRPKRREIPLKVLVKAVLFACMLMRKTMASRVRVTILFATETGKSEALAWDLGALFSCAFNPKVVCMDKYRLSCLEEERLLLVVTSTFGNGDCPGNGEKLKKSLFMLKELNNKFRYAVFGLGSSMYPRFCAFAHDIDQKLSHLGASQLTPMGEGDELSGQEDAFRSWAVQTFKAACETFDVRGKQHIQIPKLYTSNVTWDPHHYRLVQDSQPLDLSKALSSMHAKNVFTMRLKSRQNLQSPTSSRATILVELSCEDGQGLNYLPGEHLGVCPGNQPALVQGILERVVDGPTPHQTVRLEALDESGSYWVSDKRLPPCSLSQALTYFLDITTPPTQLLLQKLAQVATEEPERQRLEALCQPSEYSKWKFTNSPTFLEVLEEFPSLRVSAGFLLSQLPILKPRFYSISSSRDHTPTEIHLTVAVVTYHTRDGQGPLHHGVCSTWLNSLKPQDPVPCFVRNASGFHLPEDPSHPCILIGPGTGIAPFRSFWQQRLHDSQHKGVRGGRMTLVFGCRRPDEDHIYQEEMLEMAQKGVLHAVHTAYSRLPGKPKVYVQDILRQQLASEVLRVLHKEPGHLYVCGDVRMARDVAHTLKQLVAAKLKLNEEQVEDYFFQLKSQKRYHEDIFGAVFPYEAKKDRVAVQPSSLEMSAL
Chain of Mu-type opioid receptor (Homo sapiens) (P35372 whole entry): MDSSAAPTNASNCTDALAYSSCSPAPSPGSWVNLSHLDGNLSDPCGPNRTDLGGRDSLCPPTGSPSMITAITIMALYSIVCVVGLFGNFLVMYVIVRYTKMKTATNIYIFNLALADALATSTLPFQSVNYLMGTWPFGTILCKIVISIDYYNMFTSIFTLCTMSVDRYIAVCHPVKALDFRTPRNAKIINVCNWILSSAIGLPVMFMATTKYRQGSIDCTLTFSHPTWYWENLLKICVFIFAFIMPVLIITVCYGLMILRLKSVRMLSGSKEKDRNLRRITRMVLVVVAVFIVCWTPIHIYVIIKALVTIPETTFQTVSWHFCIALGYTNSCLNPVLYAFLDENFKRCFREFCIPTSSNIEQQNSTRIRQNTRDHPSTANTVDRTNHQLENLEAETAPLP
Chain of Sodium-dependent noradrenaline transporter (P23975 whole entry): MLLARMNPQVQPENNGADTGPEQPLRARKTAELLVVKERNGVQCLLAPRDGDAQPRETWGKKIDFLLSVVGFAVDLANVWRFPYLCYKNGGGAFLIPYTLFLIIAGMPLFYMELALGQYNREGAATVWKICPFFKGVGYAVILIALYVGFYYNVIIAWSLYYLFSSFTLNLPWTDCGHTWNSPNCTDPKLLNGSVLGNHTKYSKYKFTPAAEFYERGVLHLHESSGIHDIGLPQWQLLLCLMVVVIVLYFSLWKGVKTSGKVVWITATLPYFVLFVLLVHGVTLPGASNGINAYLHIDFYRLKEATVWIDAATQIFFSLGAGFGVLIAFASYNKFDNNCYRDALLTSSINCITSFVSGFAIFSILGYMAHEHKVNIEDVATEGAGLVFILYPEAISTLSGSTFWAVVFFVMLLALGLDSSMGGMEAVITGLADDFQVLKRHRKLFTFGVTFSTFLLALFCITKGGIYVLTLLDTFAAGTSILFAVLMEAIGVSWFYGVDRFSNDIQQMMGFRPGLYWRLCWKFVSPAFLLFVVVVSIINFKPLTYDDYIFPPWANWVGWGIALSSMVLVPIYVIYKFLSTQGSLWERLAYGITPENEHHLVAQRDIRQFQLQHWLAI
Chain of Cytochrome P450 3A4 (P08684 whole entry): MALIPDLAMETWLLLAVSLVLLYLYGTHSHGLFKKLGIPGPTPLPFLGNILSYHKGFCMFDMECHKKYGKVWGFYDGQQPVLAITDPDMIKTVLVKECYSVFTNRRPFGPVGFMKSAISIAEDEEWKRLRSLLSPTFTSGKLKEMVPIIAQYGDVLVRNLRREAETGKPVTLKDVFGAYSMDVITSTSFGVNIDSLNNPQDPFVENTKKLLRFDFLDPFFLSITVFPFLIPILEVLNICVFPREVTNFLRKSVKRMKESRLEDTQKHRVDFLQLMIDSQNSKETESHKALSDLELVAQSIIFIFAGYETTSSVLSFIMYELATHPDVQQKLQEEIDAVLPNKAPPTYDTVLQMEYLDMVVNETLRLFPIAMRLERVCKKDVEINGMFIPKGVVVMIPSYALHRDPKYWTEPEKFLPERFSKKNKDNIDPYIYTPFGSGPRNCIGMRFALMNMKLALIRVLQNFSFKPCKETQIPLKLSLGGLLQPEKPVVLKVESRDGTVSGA
Chain of Muscarinic acetylcholine receptor M3 (Homo sapiens) (P20309 whole entry, looked up): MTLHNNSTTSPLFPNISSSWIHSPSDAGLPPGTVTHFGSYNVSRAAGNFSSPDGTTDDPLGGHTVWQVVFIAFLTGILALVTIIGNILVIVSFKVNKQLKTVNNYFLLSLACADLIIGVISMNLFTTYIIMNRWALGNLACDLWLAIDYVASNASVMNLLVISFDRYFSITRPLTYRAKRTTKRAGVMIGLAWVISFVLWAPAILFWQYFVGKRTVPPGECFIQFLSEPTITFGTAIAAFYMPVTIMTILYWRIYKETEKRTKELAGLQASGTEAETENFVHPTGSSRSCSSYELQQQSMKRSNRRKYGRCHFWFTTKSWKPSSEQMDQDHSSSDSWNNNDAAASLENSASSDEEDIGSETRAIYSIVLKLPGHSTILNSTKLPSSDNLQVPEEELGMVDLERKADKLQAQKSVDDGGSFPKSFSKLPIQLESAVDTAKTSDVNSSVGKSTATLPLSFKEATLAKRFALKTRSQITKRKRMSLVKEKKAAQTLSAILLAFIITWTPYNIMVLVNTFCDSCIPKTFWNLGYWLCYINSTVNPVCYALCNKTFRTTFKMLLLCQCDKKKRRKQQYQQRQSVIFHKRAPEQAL

For orientation: IC50 means the concentration at which inhibition is half-maximal. Turning to `CCN[C@H]1CC[C@@H](c2c[nH]c3ccc(NC(=N)c4cccs4)cc32)CC1`, the half-maximal inhibitory concentration (IC50) at Cytochrome P450 1A2 (read-out: IC50) was above 100 µM; at Cytochrome P450 2C19, 23.4 µM; against Cytochrome P450 2D6, 0.927 µM; in data set [1] it was 493 µM; at Cytochrome P450 2C9 (read-out: IC50), 21.5 µM.
On to `CNC1CCCC(c2c[nH]c3ccc(NC(=N)c4cccs4)cc23)C1.Cl` (single isomer, unassigned; (+)), for which the Stability entry (in the data set with Hepatocyte [2]; in the data set with Hepatocyte [3]; with Hepatocyte [5]; in [6]) was “Stable” throughout. Moreover, the IC50 in data set [4] is 1 µM; on Cytochrome P450 1A2, “Not Active”; at Cytochrome P450 2C19, above 100 µM; on Cytochrome P450 2D6, 5.14 µM; in data set [1], 6.76 µM; against Cytochrome P450 2C9 it was “Not Active”. The half-inhibitory concentration (IC50) on Cytochrome P450 3A4 was determined as 100 µM. The Activity in the data set with Rattus norvegicus [7] is listed as 90%; in data set [8], “Non-toxic”; in data set [9], “Non-toxic”; in the data set on Rattus norvegicus [10] it was 96%.
In general, inhibition refers to the share of the control response that was lost under treatment. In the case of `CNC1CCCC(c2c[nH]c3ccc(NC(=N)c4cccs4)cc23)C1` (single isomer, unassigned; (+)), the inhibition in data set [11] amounted to 88%; in data set [12] it was 53%; in [13], 61%; in data set [14], 87%; in [15], 93%; in data set [16], 87%. For the same compound, in [17], the inhibition is 80%.
